Each block holds one molecule with its values, some of them ahead of it.
Experiments:
[1] = molecular target: T1, 5-hydroxytryptamine receptor 7 (Homo sapiens, UniProt P34969); assay: Binding affinity towards cloned human 5-hydroxytryptamine 7 receptor expressed in HEK 293 cells using [3H]5-CT; format: cell-based, HEK293
How it was run: (§1)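 Radioligand displacement binding on the receptor source and radioligand named in each line. Each value is the mean of at least two determinations, and every determination lay within 0.2 log unit of that mean.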

[2] = molecular target: T2, 5-hydroxytryptamine receptor 1A (Homo sapiens, UniProt P08908); assay: The compound was tested for its binding affinity towards cloned human 5-hydroxytryptamine 1A receptor in HEK 293 cells using [3H]8-OH-DPAT.; format: cell-based, HEK293; how it was run: as §1
T2 sequence (P08908 whole entry): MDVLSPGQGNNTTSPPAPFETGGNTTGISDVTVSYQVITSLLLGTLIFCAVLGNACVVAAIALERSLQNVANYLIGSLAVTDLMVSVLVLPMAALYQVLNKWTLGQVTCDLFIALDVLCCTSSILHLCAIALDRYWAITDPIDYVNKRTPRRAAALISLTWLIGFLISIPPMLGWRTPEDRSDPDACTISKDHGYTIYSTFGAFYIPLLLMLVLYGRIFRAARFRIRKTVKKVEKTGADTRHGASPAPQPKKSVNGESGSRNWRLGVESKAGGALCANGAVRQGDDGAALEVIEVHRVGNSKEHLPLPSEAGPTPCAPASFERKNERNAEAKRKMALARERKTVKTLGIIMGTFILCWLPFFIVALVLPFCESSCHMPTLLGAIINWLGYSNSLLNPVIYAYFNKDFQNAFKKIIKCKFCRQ

[3] = molecular target: 5-hydroxytryptamine receptor 1B (Homo sapiens, UniProt P28222); assay: The compound was tested for its binding affinity towards cloned human 5-hydroxytryptamine 1B receptor in CHO cells using [3H]5-HT; format: cell-based
How it was run: (§2)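 Radioligand displacement on cloned human receptors expressed in the host cell line listed in each line. Values are the mean of at least two determinations, each within 0.2 log unit of the mean.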

[4] = molecular target: 5-hydroxytryptamine receptor 1D (Homo sapiens, UniProt P28221); assay: The compound was tested for its binding affinity towards cloned human 5-hydroxytryptamine 1D receptor in CHO cells using [3H]5-HT.; format: cell-based; how it was run: as §2
[5] = molecular target: 5-hydroxytryptamine receptor 1E (Homo sapiens, UniProt P28566); assay: The compound was tested for its binding affinity towards cloned human 5-hydroxytryptamine 1E receptor in CHO cells using [3H]5-HT.; format: cell-based; how it was run: as §2
[6] = molecular target: 5-hydroxytryptamine receptor 2A (Homo sapiens, UniProt P28223); assay: The compound was tested for its binding affinity towards cloned human 5-hydroxytryptamine 2A receptor in HEK293 cells using [3H]-ketanserin.; format: cell-based; how it was run: as §2
[7] = molecular target: T3, 5-hydroxytryptamine receptor 1F (Homo sapiens, UniProt P30939); assay: The compound was tested for its binding affinity towards cloned human 5-hydroxytryptamine 1F receptor in CHO cells using [3H]5-HT.; format: cell-based; how it was run: as §1
T3 sequence (P30939 whole entry): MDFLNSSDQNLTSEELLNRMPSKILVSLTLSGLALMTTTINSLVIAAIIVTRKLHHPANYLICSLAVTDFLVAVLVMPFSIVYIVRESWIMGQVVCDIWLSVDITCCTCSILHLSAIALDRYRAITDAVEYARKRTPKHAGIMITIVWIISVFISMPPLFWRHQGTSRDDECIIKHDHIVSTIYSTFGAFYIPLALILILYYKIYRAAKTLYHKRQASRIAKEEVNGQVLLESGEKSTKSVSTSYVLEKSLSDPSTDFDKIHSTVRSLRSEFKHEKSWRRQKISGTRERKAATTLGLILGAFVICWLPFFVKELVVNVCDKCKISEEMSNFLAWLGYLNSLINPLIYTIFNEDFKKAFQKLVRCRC

[8] = molecular target: 5-hydroxytryptamine receptor 2B (Homo sapiens, UniProt P41595); assay: The compound was tested for its binding affinity towards cloned human 5-hydroxytryptamine 2B receptors in HEK293 cells using [3H]5-HT.; format: cell-based
How it was run: (§3)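 Radioligand displacement binding on cloned human receptors expressed in HEK 293 cells: 5-HT2B labelled with [3H]-5-HT, 5-HT7 labelled with [3H]-5-CT. Each value is the mean of at least two determinations, each within 0.2 log unit of the mean.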

[9] = molecular target: T4, 5-hydroxytryptamine receptor 2C (Homo sapiens, UniProt P28335); assay: The compound was tested for its binding affinity towards cloned human 5-hydroxytryptamine 2C receptor in HEK293 cells using [3H]mesulergine.; format: cell-based; how it was run: as §1
T4 sequence (P28335 whole entry): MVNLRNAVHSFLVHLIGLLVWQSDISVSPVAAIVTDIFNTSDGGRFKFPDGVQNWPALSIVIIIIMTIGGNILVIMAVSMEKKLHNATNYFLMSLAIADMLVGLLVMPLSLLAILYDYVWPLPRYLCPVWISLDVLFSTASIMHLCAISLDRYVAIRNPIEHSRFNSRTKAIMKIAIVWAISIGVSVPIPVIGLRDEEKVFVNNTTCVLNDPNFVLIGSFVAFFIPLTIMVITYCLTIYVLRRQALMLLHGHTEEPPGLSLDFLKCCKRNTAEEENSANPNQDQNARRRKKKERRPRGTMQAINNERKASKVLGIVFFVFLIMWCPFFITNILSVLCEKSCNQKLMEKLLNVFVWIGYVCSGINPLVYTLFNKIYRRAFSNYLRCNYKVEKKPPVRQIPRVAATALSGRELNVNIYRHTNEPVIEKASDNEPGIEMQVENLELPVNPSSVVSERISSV

[10] = molecular target: T1, 5-hydroxytryptamine receptor 7; assay: The compound was tested for its binding affinity towards cloned human 5-hydroxytryptamine 7 receptor in HEK 293 cells using [3H]5-CT.; format: cell-based, HEK293; how it was run: as §3
[11] = molecular target: 5-hydroxytryptamine receptor 6 (Homo sapiens, UniProt P50406); assay: The compound was tested for its binding affinity towards cloned human 5-hydroxytryptamine 6 receptor in HeLa cells using […].; format: cell-based; how it was run: as §2
[12] = molecular target: D(2) dopamine receptor (Homo sapiens, UniProt P14416); assay: The compound was tested for its binding affinity towards cloned human Dopamine receptor D2 in CHO cells using [125I]iodosulpiride.; format: cell-based
[13] = molecular target: D(3) dopamine receptor (Homo sapiens, UniProt P35462); assay: The compound was tested for its binding affinity towards cloned human Dopamine receptor D3 in CHO cells using [125I]iodosulpiride.; format: cell-based
[14] = molecular target: T5, Alpha-1B adrenergic receptor (Homo sapiens, UniProt P35368); assay: The compound was tested for its binding affinity towards adrenergic alpha-1B receptors
T5 sequence (P35368 whole entry): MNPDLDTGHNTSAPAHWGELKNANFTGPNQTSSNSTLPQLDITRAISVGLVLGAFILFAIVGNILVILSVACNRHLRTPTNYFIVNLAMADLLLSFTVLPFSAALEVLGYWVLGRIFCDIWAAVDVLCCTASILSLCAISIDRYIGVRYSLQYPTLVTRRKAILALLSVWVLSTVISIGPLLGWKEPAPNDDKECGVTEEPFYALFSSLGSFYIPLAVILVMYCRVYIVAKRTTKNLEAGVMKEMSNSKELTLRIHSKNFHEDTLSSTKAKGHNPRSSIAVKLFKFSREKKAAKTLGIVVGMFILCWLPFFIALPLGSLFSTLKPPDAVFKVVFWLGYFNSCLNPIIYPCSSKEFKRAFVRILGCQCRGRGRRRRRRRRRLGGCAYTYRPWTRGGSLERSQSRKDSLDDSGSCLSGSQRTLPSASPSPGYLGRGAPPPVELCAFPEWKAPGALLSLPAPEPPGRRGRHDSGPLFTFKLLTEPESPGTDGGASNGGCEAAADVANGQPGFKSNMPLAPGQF

T1 sequence (P34969 whole entry): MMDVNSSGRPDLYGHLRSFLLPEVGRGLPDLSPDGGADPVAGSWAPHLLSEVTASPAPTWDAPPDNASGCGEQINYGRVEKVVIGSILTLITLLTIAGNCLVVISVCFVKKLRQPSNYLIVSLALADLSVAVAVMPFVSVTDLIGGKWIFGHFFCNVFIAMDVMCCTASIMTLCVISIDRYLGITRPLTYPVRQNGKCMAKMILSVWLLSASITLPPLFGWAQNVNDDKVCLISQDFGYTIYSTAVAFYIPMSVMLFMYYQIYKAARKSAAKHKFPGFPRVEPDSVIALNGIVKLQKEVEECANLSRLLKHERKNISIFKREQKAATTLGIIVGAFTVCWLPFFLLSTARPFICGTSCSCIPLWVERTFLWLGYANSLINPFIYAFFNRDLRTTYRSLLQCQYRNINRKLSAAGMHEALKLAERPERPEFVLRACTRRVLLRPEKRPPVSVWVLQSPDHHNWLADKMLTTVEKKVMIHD
Chain of D(2) dopamine receptor (P14416 whole entry): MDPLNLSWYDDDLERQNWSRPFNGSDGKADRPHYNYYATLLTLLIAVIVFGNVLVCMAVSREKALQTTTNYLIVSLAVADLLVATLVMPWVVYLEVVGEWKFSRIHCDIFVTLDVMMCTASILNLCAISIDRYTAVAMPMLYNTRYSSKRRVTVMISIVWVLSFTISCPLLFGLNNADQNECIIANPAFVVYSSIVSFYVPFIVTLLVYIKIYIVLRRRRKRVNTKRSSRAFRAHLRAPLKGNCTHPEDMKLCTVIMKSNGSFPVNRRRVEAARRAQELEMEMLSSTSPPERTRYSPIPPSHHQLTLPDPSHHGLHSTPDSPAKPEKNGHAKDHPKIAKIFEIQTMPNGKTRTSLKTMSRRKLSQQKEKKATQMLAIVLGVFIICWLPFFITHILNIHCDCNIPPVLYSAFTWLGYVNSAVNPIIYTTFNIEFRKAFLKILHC
Chain of 5-hydroxytryptamine receptor 2A (P28223 whole entry): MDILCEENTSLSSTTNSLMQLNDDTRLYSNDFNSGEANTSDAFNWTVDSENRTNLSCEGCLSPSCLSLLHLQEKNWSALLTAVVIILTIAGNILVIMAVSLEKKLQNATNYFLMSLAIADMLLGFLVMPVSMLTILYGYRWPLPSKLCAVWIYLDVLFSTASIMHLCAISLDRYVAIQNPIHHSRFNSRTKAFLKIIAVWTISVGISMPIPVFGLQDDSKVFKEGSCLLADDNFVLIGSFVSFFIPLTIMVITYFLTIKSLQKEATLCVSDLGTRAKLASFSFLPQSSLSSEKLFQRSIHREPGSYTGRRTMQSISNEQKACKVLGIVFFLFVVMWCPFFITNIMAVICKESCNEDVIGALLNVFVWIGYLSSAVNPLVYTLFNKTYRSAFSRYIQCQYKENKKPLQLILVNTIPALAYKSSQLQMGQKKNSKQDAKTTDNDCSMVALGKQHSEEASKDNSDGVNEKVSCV
Chain of D(3) dopamine receptor (P35462 whole entry): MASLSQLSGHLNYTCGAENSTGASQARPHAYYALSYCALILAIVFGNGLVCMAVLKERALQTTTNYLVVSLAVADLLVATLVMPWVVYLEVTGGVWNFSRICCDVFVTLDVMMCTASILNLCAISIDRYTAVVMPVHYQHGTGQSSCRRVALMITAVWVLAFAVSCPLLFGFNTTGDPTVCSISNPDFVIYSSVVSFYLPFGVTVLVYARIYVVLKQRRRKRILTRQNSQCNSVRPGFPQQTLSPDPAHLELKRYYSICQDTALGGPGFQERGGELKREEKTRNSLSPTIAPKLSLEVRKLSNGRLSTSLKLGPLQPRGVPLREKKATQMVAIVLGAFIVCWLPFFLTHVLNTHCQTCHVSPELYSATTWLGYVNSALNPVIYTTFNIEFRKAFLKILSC
Chain of 5-hydroxytryptamine receptor 1E (P28566 whole entry): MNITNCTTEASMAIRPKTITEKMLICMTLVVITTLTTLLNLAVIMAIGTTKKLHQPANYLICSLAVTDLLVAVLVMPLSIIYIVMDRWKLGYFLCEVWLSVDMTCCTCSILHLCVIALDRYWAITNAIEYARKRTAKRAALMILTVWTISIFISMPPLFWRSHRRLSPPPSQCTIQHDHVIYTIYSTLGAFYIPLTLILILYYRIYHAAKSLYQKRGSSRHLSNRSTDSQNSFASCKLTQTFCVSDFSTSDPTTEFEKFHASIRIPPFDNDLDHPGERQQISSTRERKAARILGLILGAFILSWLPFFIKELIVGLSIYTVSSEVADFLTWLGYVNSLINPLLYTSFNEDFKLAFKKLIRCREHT
Chain of 5-hydroxytryptamine receptor 2B (P41595 whole entry): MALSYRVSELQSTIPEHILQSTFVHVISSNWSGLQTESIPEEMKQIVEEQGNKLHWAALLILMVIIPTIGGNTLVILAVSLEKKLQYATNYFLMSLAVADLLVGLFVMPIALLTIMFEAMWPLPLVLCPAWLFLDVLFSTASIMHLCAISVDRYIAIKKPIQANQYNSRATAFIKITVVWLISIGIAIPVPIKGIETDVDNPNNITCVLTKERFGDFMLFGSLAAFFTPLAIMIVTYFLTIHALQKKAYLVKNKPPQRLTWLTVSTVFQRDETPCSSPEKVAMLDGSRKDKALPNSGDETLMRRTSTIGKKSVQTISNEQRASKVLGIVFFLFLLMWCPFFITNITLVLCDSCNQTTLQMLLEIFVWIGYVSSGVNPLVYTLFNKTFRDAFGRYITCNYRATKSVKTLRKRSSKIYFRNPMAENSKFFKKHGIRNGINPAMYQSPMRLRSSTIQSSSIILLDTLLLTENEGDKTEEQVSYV
Chain of 5-hydroxytryptamine receptor 1D (P28221 whole entry): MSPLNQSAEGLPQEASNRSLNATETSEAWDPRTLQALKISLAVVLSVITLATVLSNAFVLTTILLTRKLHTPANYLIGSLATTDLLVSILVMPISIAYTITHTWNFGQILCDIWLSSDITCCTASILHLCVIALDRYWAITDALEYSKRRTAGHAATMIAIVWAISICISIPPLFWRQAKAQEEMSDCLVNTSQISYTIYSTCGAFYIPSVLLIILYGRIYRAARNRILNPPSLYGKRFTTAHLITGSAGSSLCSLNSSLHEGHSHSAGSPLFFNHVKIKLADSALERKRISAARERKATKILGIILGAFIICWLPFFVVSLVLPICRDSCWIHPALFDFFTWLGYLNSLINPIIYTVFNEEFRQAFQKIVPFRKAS
Chain of 5-hydroxytryptamine receptor 6 (P50406 whole entry): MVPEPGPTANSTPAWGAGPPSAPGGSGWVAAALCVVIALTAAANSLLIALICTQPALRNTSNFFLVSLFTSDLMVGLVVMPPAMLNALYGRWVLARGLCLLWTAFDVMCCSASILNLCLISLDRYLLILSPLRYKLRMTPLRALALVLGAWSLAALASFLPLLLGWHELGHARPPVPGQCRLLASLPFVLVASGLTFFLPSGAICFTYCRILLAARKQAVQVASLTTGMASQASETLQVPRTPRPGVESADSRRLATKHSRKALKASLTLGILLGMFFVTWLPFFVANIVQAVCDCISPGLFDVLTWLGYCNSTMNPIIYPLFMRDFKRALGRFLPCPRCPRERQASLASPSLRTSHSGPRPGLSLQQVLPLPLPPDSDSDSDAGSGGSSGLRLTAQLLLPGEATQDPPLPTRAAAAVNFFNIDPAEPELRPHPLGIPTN
Chain of 5-hydroxytryptamine receptor 1B (P28222 whole entry): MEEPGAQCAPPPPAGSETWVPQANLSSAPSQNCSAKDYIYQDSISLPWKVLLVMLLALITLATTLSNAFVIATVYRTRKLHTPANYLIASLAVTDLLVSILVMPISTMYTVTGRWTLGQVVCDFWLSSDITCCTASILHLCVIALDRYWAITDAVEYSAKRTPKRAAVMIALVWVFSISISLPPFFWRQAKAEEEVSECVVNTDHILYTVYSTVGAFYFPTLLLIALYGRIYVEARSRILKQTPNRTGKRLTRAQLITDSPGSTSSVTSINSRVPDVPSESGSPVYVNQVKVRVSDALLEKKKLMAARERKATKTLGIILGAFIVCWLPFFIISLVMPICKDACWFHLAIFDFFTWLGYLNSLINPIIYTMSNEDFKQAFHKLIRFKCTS

Ki [1]: 0.02 µM
Structure (SMILES): CC1CCN(CC[C@@H](C)N(C)S(=O)(=O)c2ccc(Br)c(Br)c2)CC1

Ki [1]: 0.631 µM
Structure (SMILES): C[C@H]1CCCN(CC[C@@H](C)N(C)S(=O)(=O)c2cccc3ccccc23)C1

Ki [1]: 1.58 µM
Structure (SMILES): C[C@@H]1CCCN(CC[C@H](C)N(C)S(=O)(=O)c2cccc3ccccc23)C1

Ki [1]: 0.126 µM
Structure (SMILES): C[C@@H]1CCCN(CC[C@@H](C)N(C)S(=O)(=O)c2cccc3ccccc23)C1

Ki [1]: 0.0631 µM
Structure (SMILES): CC1CCCN(CCC(C)N(C)S(=O)(=O)c2cccc3ccccc23)C1 (configuration not stated)

Ki [2]: > 7.94 µM
Ki [3]: > 5.01 µM
Ki [4]: 3.16 µM
Ki [5]: > 15.8 µM
Ki [6]: > 15.8 µM
Ki [7]: > 6.31 µM
Ki [8]: > 5.01 µM
Ki [9]: > 15.8 µM
Ki [10]: 0.0316 µM
Ki [11]: > 15.8 µM
Ki [12]: 3.98 µM
Ki [13]: 3.98 µM
Ki [14]: > 15.8 µM
Structure (SMILES): Cc1cccc(S(=O)(=O)N(C)[C@H](C)CCN2CCC(C)CC2)c1 [SB-258719]

Ki [1]: 0.0316 µM
Structure (SMILES): CC1CCN(CC[C@@H](C)N(C)S(=O)(=O)c2cccc3ccccc23)CC1

Ki [1]: > 10 µM
Structure (SMILES): C[C@H]1CCCN(CC[C@H](C)N(C)S(=O)(=O)c2cccc3ccccc23)C1

Ki [1]: 0.0316 µM
Structure (SMILES): CC1CCN(CC[C@@H](C)N(C)S(=O)(=O)c2ccc(Cl)c(Cl)c2)CC1

Ki [1]: 0.0158 µM
Structure (SMILES): CC1CCN(CC[C@@H](C)N(C)S(=O)(=O)c2cc(Br)c(Br)s2)CC1

Reference: ChEMBL document CHEMBL1131479, “(R)-3,N-dimethyl-N-[1-methyl-3-(4-methyl-piperidin-1-yl) propyl]benzenesulfonamide: the first selective 5-HT7 receptor antagonist” (J Med Chem, 1998)
